Out of some 360,000 compounds screened, about 740 (0.21%) were called active. The sample as a whole holds a higher share of actives than the screen did. A number with no mark means an inactive call.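 Rule for the calls: active = mean lysis activity across replicates of at least 80%, whatever share of replicates individually reach that level; inactive = mean lysis activity below 80%.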
Test: Cryptococcus neoformans cell lysis inducers, primary screen, AK release luminescence, single concentration (AID 651654)
Details: C. neoformans lysis, adenylate kinase release luminescence, 4 h; at 15 µM; stronger effect = higher value; normalised: neutral wells 0, clomiphene wells 100
Summary of the method: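 Material: C. neoformans cells | Amount: Yeast cell density of 5 × 10^6 cells/mL | Medium: Fresh YPD growth medium | Dosing: Single dose | Times: Static 4 h at 37 °C with compound, 1 h detection | Detection: AK luminescence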

| Compound | lysis activity |
| --- | --- |
| O=C(N[C@H]1CC[C@@H](CCNS(=O)(=O)c2ccccc2)O[C@H]1CO)c1cccnc1 | -5.13% |
| O=C(C[C@@H]1C[C@@H]2c3cc(NS(=O)(=O)c4ccc(F)cc4)ccc3O[C@@H]2[C@@H](CO)O1)NCc1ccncc1 | -3.62% |
| O=C(Nc1ccc(F)cc1)N1C[C@@H]2[C@H](c3ccccc31)[C@H](CO)N2Cc1ccccc1 | -1.33% |
| COc1ccccc1CNC(=O)C[C@H]1CC[C@@H]2[C@H](COC[C@H](O)CN2Cc2ccccc2)O1 | -1.1% |
| Cc1ccc(S(=O)(=O)N[C@H]2CC[C@@H](CC(=O)NCCCN(C)C)O[C@H]2CO)cc1 | -1.04% |
| COc1cccc(C(=O)Nc2ccc3c(c2)C(=O)N(C)C[C@@H](OC)[C@@H](C)CN(C)[C@@H](C)CO3)c1 | -1.94% |
| C[C@H](CO)N1C[C@H](C)[C@@H](CN(C)Cc2ccccc2C(F)(F)F)OCc2cn(nn2)CCCC1=O | -8.12% |
| C/C=C/c1ccc([C@H]2[C@@H](CO)N(C(C)=O)[C@H]2CN(C)S(C)(=O)=O)cc1 | -1.56% |
| C[C@@H]1CN([C@@H](C)CO)S(=O)(=O)c2ccc(-c3ccc(C(=O)N(C)C)cc3)cc2O[C@@H]1CN(C)C(=O)Cc1ccccn1 | 0.616% |
| C[C@H]1CN([C@@H](C)CO)S(=O)(=O)c2ccc(C3=CCCC3)cc2O[C@H]1CN(C)Cc1cccc(C(=O)O)c1 | 0.868% |
| N#C[C@H]1[C@H](c2ccc(-c3ccccc3)cc2)[C@@H](CO)N1C(=O)Cc1ccccc1 | 0.774% |
| CO[C@@H]1CN(C)C(=O)c2cc(NC(=O)Nc3ccc(F)cc3)ccc2OC[C@@H](C)NC[C@@H]1C | -3.48% |
| COc1cccc(S(=O)(=O)N2C[C@@H](O)COC[C@@H]3O[C@H](CC(=O)N4CCN(C)CC4)CC[C@H]32)c1 | 86.2% (active) |
| C[C@@H]1CCCCO[C@H](CN(C)C(=O)Nc2ccc(C(F)(F)F)cc2)[C@@H](C)CN([C@@H](C)CO)C(=O)c2cc(NC(=O)Nc3cccc4ccccc34)ccc2O1 | -0.038% |
| Cc1ccc(S(=O)(=O)N(C)C[C@H]2OCc3ccccc3-c3ccccc3C(=O)N([C@@H](C)CO)C[C@@H]2C)cc1 | -0.134% |
| O=C(C[C@@H]1CC[C@H](NC(=O)Nc2ccc(F)cc2)[C@H](CO)O1)NCc1ccccn1 | -0.684% |
| C#CCN1C(Cc2ccccc2)C(=O)O[C@H](C2CCCCC2)[C@@H]1/C=C/C1CC1 (stereo not given in full) | 5.01% |
| O=C(C[C@@H]1C=C[C@@H](NC(=O)c2ccc3c(c2)OCO3)[C@H](CO)O1)NC1Cc2ccccc2C1 | 1.22% |
| COCC(=O)Nc1ccc2c(c1)[C@H]1C[C@H](CC(=O)OC)O[C@@H](CO)[C@H]1O2 | -5.98% |
| Cc1ccc(S(=O)(=O)Nc2ccc3c(c2)C(=O)N([C@H](C)CO)C[C@@H](C)[C@H](CN(C)C(=O)Nc2ccc(C(F)(F)F)cc2)OCCCC[C@H](C)O3)cc1 | -2.02% |
| Cc1cccc(CN(C)C[C@@H]2OCc3cn(nn3)CCCC(=O)N([C@@H](C)CO)C[C@H]2C)c1 | -1.37% |
| N#C[C@@H]1[C@@H](c2ccc(-c3ccccc3)cc2)[C@@H](CO)N1C(=O)Cc1ccccc1 | 0.072% |
| CO[C@@H]1CN(C)C(=O)c2ccc(NC(=O)Nc3c(C)noc3C)cc2OC[C@@H](C)NC[C@H]1C | -0.469% |
| CO[C@@H]1CN(C)C(=O)c2ccc(NS(=O)(=O)c3ccc(Cl)cc3)cc2OC[C@H](C)N(C(=O)NC(C)C)C[C@H]1C | -5.3% |

| Compound | lysis activity |
| --- | --- |
| CCCNC(=O)[C@@H]1[C@@H](CO)[C@@H]2Cn3c(cccc3=O)[C@H]1N2C(=O)C1CC1 | 1.83% |
| O=C(Nc1ccccc1)N1C[C@H]2[C@@H](c3ccccc31)[C@@H](CO)N2Cc1cocn1 | -2.69% |
| CCCN(C)C[C@H]1OCCCC[C@H](C)Oc2ccc(NS(=O)(=O)c3ccc(C)cc3)cc2C(=O)N([C@@H](C)CO)C[C@H]1C | -0.143% |
| COc1cccc(S(=O)(=O)Nc2ccc3c(c2)[C@@H]2C[C@@H](CC(=O)NC4CCCCC4)O[C@H](CO)[C@@H]2O3)c1 | 2.9% |
| COc1ccc(S(=O)(=O)N2C[C@H](O)COC[C@@H]3O[C@H](CC(=O)NCCN4CCCCC4)CC[C@H]32)cc1 | 0.16% |
| C/C=C/c1cnc2c(c1)C(=O)N([C@@H](C)CO)C[C@@H](C)[C@H](CN(C)Cc1cncnc1)O2 | -1.92% |
| COC(=O)C[C@@H]1C[C@H]2c3cc(NC(=O)Nc4ccc(F)cc4)ccc3O[C@H]2[C@@H](CO)O1 | -7.03% |
| COc1ccc(S(=O)(=O)N(C)C[C@H]2Oc3ccc(NC(=O)Nc4c(C)noc4C)cc3C(=O)N([C@H](C)CO)C[C@H]2C)cc1 | -3.44% |
| C[C@H](CO)N1C[C@H](C)[C@@H](CN(C)C(=O)c2ccncc2)Oc2ncc(-c3ccncc3)cc2C1=O | -2.74% |
| C/C=C/c1ccc2c(c1)O[C@@H](CN(C)S(=O)(=O)c1ccc(F)cc1)[C@@H](C)CN([C@H](C)CO)S2(=O)=O | 3% |
| C[C@H]1CN([C@@H](C)CO)C(=O)c2cccc(NS(=O)(=O)c3cn(C)cn3)c2O[C@@H]1CN(C)CC1CCCCC1 | 82.6% (active) |
| C[C@H](CO)N1C[C@H](C)[C@@H](CN(C)CC2CCOCC2)Oc2ncc(C#Cc3ccc(F)cc3)cc2C1=O | 1.59% (active) |
| Cc1cccc(S(=O)(=O)N2CC[C@@H]3[C@H]2c2cc(C#Cc4ccc(F)cc4)ccc2N[C@@H]3CO)c1 | -3.22% |
| COC(=O)C[C@H]1C[C@H]2c3cc(NC(=O)Nc4ccccc4F)ccc3O[C@H]2[C@H](CO)O1 | 11.5% |
| C[C@H]1CN([C@@H](C)CO)C(=O)c2cc(NS(C)(=O)=O)ccc2O[C@H]1CN(C)C(=O)Nc1ccc(C(F)(F)F)cc1 | 2.09% |
| CC(C)C#Cc1ccc2c(c1)O[C@H](CN(C)Cc1ccccc1)[C@H](C)CN([C@@H](C)CO)S2(=O)=O | 14.5% |
| COc1ccc(S(=O)(=O)N(C)C[C@@H]2Oc3ccc(NC(=O)CCC(F)(F)F)cc3C(=O)N([C@@H](C)CO)C[C@H]2C)cc1 | 2.26% |
| CC(C)NC(=O)N[C@H]1CC[C@H](CC(=O)NC2Cc3ccccc3C2)O[C@H]1CO | -0.817% |
| C[C@@H]1CN([C@H](C)CO)C(=O)c2cccc(NS(=O)(=O)c3cn(C)cn3)c2O[C@H]1CN(C)CC1CC1 | -3.67% |
| COc1ccc(NC(=O)N(C)C[C@@H]2OCCCC[C@@H](C)Oc3ccc(NS(=O)(=O)c4c(C)noc4C)cc3C(=O)N([C@H](C)CO)C[C@@H]2C)cc1 | -3% |
| COc1ccc(NC(=O)Nc2ccc3c(c2)C(=O)N([C@H](C)CO)C[C@@H](C)[C@H](CN(C)C(=O)Nc2ccc(C(F)(F)F)cc2)OCCCC[C@@H](C)O3)cc1 | 1.63% |
| COc1cccc(S(=O)(=O)N2C[C@@H](O)COC[C@H]3O[C@@H](CC(=O)N4CCOCC4)CC[C@@H]32)c1 | 2.85% |
| O=C(C[C@@H]1C[C@H]2c3cc(NC(=O)C4CCOCC4)ccc3O[C@H]2[C@@H](CO)O1)NCCN1CCCCC1 | 60.8% |
| C[C@@H](NC(=O)C[C@@H]1C=C[C@@H](NC(=O)CN2CCOCC2)[C@H](CO)O1)c1ccccc1 | 13.5% |
